Blank lines part the entries; values can stand above or below the compound they belong to.
What was measured:
Trypanosoma brucei = assay: Antitrypanosomal activity against Trypanosoma brucei Squib 427 assessed as reduction in parasite growth incubated for 72 hrs by resazurin dye based fluorimetric analysis; assay type: functional, organism-based; settings: Squib 427, 72 h
[1] = Cytotoxicity against human MRC5 SV2 cells assessed as reduction in cell viability incubated for 72 hrs by resazurin dye based fluorimetric assay; settings: MRC-5 SV2, 72 h
In short: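 MRC-5 SV2 fibroblasts grown in Earl's MEM with 5% FBSi, L-glutamine and bicarbonate; 1×10^4 cells/well treated 72 h at 37 °C, 5% CO2; resazurin viability read fluorimetrically (ex 550, em 590 nm). Five 4-fold dilutions from a 64 µM top concentration; IC50 derived from % viability reduction vs untreated wells; tamoxifen as reference.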

[2] = target: T1, Class 1 phosphodiesterase PDEB1 (Trypanosoma brucei, UniProt Q8WQX9); assay: Inhibition of Trypanosoma brucei PDEB1 (565 to 918 residues) expressed in Escherichia coli BL21 (DE3) using cAMP as substrate by PDELight HTS cAMP phosphodiesterase Kit based
T1 sequence (Q8WQX9 whole entry): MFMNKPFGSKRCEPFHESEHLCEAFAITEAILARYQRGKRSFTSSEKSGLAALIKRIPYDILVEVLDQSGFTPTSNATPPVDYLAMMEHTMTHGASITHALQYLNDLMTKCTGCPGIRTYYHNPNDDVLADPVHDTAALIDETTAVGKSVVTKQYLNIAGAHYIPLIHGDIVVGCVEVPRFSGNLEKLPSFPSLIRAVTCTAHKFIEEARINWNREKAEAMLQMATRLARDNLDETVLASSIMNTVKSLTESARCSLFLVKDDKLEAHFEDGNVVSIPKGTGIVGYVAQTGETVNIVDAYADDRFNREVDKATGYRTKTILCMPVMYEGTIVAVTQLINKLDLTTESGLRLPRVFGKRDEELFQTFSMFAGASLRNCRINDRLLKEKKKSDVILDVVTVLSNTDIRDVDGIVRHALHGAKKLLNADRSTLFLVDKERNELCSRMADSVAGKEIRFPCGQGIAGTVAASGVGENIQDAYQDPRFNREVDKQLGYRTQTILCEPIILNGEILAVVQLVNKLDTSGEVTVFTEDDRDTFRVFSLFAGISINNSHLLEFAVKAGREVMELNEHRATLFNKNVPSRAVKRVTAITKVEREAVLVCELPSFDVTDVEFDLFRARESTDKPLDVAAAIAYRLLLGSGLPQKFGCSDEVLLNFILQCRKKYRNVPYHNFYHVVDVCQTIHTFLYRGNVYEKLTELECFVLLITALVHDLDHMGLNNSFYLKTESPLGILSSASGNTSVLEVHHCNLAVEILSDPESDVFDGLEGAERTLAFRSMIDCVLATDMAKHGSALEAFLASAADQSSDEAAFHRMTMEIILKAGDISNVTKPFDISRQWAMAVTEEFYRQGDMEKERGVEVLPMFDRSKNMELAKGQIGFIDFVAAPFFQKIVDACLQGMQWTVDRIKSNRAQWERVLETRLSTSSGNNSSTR
In short: (§1)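 Recombinant catalytic domains, His-tag purified, then ion exchange and size exclusion, were tested with the PDELight HTS cAMP kit in stimulation buffer (50 mM Hepes, 100 mM NaCl, 10 mM MgCl2, 0.5 mM EDTA, 0.05 mg/ml BSA, pH 7.5). Dose-response curves gave Ki, expressed as pKi = −log10(Ki ÷ 1000000).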

[3] = target: 3',5'-cyclic-AMP phosphodiesterase 4D (Homo sapiens, UniProt Q08499); assay: Inhibition of human PDE4D2 expressed in Escherichia coli BL21 (DE3) using cAMP as substrate by PDELight HTS cAMP phosphodiesterase Kit based; in short: as §1
Sequence of 3',5'-cyclic-AMP phosphodiesterase 4D (Q08499 whole entry): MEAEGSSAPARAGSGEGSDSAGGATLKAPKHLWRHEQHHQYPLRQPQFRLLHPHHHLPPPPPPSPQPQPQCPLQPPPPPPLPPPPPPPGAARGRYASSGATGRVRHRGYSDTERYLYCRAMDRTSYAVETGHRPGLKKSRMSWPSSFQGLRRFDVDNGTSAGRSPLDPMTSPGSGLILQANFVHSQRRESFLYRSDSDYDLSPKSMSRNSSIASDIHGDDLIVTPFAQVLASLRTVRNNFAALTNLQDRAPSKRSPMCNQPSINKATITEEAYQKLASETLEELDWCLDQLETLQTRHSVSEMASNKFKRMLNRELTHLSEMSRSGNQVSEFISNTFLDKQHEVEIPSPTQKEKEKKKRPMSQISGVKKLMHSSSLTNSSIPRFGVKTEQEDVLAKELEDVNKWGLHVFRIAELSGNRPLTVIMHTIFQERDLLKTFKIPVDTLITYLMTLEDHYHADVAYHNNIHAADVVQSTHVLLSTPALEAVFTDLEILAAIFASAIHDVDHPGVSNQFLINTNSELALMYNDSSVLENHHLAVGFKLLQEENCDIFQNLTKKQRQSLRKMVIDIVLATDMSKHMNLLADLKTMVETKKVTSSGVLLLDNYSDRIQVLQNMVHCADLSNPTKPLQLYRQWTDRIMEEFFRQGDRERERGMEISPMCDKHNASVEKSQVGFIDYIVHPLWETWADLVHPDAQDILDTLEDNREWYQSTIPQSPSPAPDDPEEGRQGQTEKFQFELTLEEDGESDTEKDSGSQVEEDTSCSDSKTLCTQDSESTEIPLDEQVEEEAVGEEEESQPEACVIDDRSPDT

Structure (SMILES): COc1ccc(-c2ccc(=O)n(C3CCN(c4nc(N)nc5sccc45)CC3)n2)cc1OC
- IC50 (Trypanosoma brucei): 7.76 µM
- IC50 [1]: 11.2 µM
- Ki [2]: > 3.72 µM

Structure (SMILES): COc1ccc(C2=NN(C3CCN(c4nc(N)nc5[nH]cnc45)CC3)C(=O)[C@@H]3CC=CC[C@H]23)cc1OC
- IC50 (Trypanosoma brucei): 1.7 µM
- IC50 [1]: 17.8 µM
- Ki [2]: 0.105 µM
- Ki [3]: 0.000871 µM

Structure (SMILES): COc1ccc(C2=NN(C3CCN(C(=O)CN4C(=O)CC5(CCCCC5)CC4=O)CC3)C(=O)[C@@H]3CCCC[C@H]23)cc1OC
- IC50 [1]: 8.51 µM
- Ki [2]: > 9.77 µM

Structure (SMILES): COc1ccc(-c2nn(C3CCN(c4nc(N)nc5sccc45)CC3)c(=O)n3ccnc23)cc1OC
- IC50 (Trypanosoma brucei): 64.6 µM
- IC50 [1]: 64.6 µM
- Ki [2]: > 18.2 µM

Structure (SMILES): COc1ccc(-c2n[nH]c(=O)n3ccnc23)cc1OC
- IC50 (Trypanosoma brucei): 64.6 µM
- IC50 [1]: 64.6 µM
- Ki [2]: > 31.6 µM

Structure (SMILES): COc1ccc(-c2nn(C3CCNCC3)c(=O)n3ccnc23)cc1OC
- IC50 (Trypanosoma brucei): 32.4 µM
- IC50 [1]: 64.6 µM
- Ki [2]: > 31.6 µM

Structure (SMILES): CC1(C)CC(=O)N(CC(=O)N2CCC(N3N=C(c4ccc(F)c(F)c4)[C@H]4CCCC[C@H]4C3=O)CC2)C(=O)C1
- IC50 (Trypanosoma brucei): 45.7 µM
- IC50 [1]: 42.7 µM
- Ki [2]: > 22.4 µM

Structure (SMILES): COc1ccc(C2=NN(C3CCN(c4ncnc5ccsc45)CC3)C(=O)C2(C)C)cc1OC
- IC50 (Trypanosoma brucei): 32.4 µM
- IC50 [1]: 25.1 µM
- Ki [2]: > 2.04 µM

Structure (SMILES): COc1ccc(C2=NN(C3CCN(c4nc(N)c5ccccc5n4)CC3)C(=O)[C@@H]3CC=CC[C@H]23)cc1OC
- IC50 (Trypanosoma brucei): 0.871 µM
- IC50 [1]: 7.41 µM
- Ki [2]: 0.646 µM
- Ki [3]: 0.00245 µM

Structure (SMILES): O=C(CN1C(=O)CC2(CCCC2)CC1=O)N1CCC(N2N=C(c3ccc(F)cc3)[C@H]3CC=CC[C@H]3C2=O)CC1 (relative stereo)
- IC50 (Trypanosoma brucei): 32.4 µM
- IC50 [1]: 40.7 µM
- Ki [2]: > 16.6 µM

Structure (SMILES): CC1(C)CC(=O)N(CC(=O)N2CCC(N3N=C(c4ccc(F)c(F)c4)[C@H]4CC=CC[C@H]4C3=O)CC2)C(=O)C1 (relative stereo)
- IC50 (Trypanosoma brucei): 47.9 µM
- IC50 [1]: 30.9 µM
- Ki [2]: > 9.77 µM

Structure (SMILES): O=C(CN1C(=O)CC2(CCCCC2)CC1=O)N1CCC(N2N=C(c3ccc(F)cc3)[C@H]3CC=CC[C@H]3C2=O)CC1 (relative stereo)
- IC50 (Trypanosoma brucei): 10.2 µM
- IC50 [1]: 64.6 µM
- Ki [2]: > 9.55 µM

Now from value to compound, other results behind:

- IC50 (Trypanosoma brucei): 1.86 µM
- Ki [2]: 0.11 µM
- Ki [3]: 0.000316 µM
Structure (SMILES): COc1ccc(C2=NN(C3CCN(c4nccc(N)n4)CC3)C(=O)[C@@H]3CC=CC[C@H]23)cc1OC
- IC50 [1]: 17.4 µM

- IC50 (Trypanosoma brucei): 0.468 µM
- Ki [2]: 0.0427 µM
- Ki [3]: 0.000355 µM
Structure (SMILES): COc1ccc(C2=NN(C3CCN(c4nc(N)nc5sccc45)CC3)C(=O)[C@@H]3CC=CC[C@H]23)cc1OC
- IC50 [1]: 64.6 µM

- IC50 (Trypanosoma brucei): 2.29 µM
- Ki [2]: 0.692 µM
- Ki [3]: 0.00257 µM
Structure (SMILES): COc1ccc(C2=NN(C3CCN(c4ncc5sccc5n4)CC3)C(=O)[C@@H]3CC=CC[C@H]23)cc1OC
- IC50 [1]: 64.6 µM

- IC50 (Trypanosoma brucei): 1.7 µM
- Ki [2]: 0.646 µM
- Ki [3]: 0.000589 µM
Structure (SMILES): COc1ccc(C2=NN(C3CCN(c4ncc5ccccc5n4)CC3)C(=O)[C@@H]3CC=CC[C@H]23)cc1OC
- IC50 [1]: 64.6 µM

- IC50 (Trypanosoma brucei): 3.63 µM
- Ki [2]: 0.257 µM
- Ki [3]: 0.000513 µM
Structure (SMILES): COc1ccc(C2=NN(C3CCN(c4ccnc(N)n4)CC3)C(=O)[C@@H]3CC=CC[C@H]23)cc1OC
- IC50 [1]: 3.89 µM

- IC50 (Trypanosoma brucei): 3.39 µM
- Ki [2]: > 1.66 µM
Structure (SMILES): O=C1[C@@H]2CC=CC[C@@H]2C(c2ccc(OC(F)F)c(O)c2)=NN1C1CCN(c2ncnc3ccsc23)CC1
- IC50 [1]: 64.6 µM

- IC50 (Trypanosoma brucei): 0.263 µM
- Ki [2]: 0.646 µM
- Ki [3]: 0.000224 µM
Structure (SMILES): COc1ccc(C2=NN(C3CCN(c4ncnc5ccccc45)CC3)C(=O)[C@@H]3CC=CC[C@H]23)cc1OC
- IC50 [1]: 3.02 µM

- IC50 (Trypanosoma brucei): 0.372 µM
- Ki [2]: 0.0661 µM
- Ki [3]: 0.000234 µM
Structure (SMILES): COc1ccc(C2=NN(C3CCN(c4ncnc5ccsc45)CC3)C(=O)[C@@H]3CC=CC[C@H]23)cc1OC
- IC50 [1]: 7.24 µM
